We go through five molecules from ChEMBL document CHEMBL1781963, “Discovery of novel hepatoselective HMG-CoA reductase inhibitors for treating hypercholesterolemia: a bench-to-bedside case study on tissue selective drug distribution” (Bioorg Med Chem Lett, 2011).

Data set [1] can be described thus: Fraction unbound in rat plasma at 0.5 ug/ml. Format: ADME, cell-free. The gist of the method: (§1)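 Unbound fraction in rat, dog or human plasma, measured at a drug concentration of 0.5 μg/mL.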
The target in data set [2] is T1, OATP2B1 (Homo sapiens, UniProt O94956).
T1 sequence (O94956 whole entry): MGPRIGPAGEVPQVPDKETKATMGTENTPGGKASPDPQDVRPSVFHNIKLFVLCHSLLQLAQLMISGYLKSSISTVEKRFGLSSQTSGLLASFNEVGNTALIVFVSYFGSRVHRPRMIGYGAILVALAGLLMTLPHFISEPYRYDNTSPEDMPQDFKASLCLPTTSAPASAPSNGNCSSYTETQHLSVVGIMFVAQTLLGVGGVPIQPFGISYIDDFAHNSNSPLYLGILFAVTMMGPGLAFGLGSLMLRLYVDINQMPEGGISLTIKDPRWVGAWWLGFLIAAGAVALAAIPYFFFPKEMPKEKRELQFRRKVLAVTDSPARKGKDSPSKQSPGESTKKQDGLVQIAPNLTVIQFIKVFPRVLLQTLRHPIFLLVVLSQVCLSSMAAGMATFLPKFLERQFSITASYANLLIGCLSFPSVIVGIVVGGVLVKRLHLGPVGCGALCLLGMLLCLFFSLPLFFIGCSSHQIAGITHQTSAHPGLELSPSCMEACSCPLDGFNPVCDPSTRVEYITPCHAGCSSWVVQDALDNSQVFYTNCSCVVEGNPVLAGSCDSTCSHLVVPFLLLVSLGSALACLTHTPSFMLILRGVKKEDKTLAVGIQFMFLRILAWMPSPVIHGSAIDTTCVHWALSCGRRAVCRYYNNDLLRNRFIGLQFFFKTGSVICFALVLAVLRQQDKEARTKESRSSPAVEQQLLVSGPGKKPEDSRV
The data set can be described thus: Drug uptake by human hepatic OATP2B1 transporter expressed in HEK293 cells at 10 uM relative to wild-type HEK293 cells. Format: ADME, cell-based. The conditions noted are these: HEK293 cells expressing OATP2B1, read-out: FC. The procedure, abridged:
(§2)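 Individual hepatic OATP transporters were over-expressed in CHO or HEK293 cells: rat rOatp1a1, rOatp1a4 and rOatp1b2, and human hOATP1B1, hOATP1B3 and hOATP2B1. Substrate uptake is expressed as fold difference relative to the wild-type parental line. Rosuvastatin/pravastatin served as positive control and midazolam as negative control in each assay.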

The subject of data set [3] is Hepatocyte. In words: Drug uptake in sandwich-cultured rat hepatocytes assessed per mg of protein at 1 uM in presence of rifamycin SV. Format: ADME, cell-based. The gist of the method: (§3)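 Rat or human hepatocytes were cultured in sandwich configuration with a Matrigel overlay and compound uptake was measured. Active uptake was assessed by inhibition with the pan-OATP inhibitor rifamycin SV. Rosuvastatin/pravastatin served as positive control and midazolam as negative control.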

The subject of data set [4] is Hepatocyte. The data set can be described thus: Drug uptake in sandwich-cultured rat hepatocytes assessed per mg of protein at 1 uM. Format: ADME, cell-based. The gist of the method: as §3
A further data set concerns the target T2, OATP1A1 (Rattus norvegicus, UniProt P46720).
T2 sequence (P46720 whole entry): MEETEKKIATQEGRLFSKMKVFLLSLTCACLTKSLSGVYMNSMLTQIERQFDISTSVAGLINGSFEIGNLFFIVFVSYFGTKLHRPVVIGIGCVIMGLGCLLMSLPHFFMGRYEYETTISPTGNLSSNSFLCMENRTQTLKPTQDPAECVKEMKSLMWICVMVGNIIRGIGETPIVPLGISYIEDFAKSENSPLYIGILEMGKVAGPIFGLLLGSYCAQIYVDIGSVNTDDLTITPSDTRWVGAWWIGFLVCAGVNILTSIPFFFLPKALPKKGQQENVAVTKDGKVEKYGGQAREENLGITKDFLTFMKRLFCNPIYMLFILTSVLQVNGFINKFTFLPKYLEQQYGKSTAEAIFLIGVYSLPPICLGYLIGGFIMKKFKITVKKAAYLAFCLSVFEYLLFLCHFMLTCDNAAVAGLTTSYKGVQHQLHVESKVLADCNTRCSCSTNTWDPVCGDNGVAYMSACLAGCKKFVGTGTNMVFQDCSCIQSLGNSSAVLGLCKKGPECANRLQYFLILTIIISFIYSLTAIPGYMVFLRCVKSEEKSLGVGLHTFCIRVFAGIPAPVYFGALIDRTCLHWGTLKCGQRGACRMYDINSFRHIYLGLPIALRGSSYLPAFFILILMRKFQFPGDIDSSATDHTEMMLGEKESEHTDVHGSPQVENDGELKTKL
The data set can be described thus: Drug uptake by rat hepatic OATP1A1 transporters expressed in CHO cells at 10 uM relative to wild type CHO cells. Format: ADME, cell-based. The note with it: CHO cells expressing rat OATP1A1, read-out: FC. The procedure, abridged: as §2

The target of data set [5] is T1, OATP2B1. The data set can be described thus: Drug uptake by human hepatic OATP2B1 transporter expressed in HEK293 cells at 1 uM relative to wild-type HEK293 cells. Format: ADME, cell-based. The conditions noted are these: HEK293 cells expressing human OATP2B1, read-out: FC. The gist of the method: as §2
Data set [6] can be described thus: Fraction unbound in rat liver at 1 uM. Format: ADME, tissue-based. The gist of the method:
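Unbound fraction in rat liver tissue, measured at 1 μM drug.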

A further data set deals with T3, OATP1B2 (Rattus norvegicus, UniProt Q9QZX8).
T3 sequence (Q9QZX8 whole entry): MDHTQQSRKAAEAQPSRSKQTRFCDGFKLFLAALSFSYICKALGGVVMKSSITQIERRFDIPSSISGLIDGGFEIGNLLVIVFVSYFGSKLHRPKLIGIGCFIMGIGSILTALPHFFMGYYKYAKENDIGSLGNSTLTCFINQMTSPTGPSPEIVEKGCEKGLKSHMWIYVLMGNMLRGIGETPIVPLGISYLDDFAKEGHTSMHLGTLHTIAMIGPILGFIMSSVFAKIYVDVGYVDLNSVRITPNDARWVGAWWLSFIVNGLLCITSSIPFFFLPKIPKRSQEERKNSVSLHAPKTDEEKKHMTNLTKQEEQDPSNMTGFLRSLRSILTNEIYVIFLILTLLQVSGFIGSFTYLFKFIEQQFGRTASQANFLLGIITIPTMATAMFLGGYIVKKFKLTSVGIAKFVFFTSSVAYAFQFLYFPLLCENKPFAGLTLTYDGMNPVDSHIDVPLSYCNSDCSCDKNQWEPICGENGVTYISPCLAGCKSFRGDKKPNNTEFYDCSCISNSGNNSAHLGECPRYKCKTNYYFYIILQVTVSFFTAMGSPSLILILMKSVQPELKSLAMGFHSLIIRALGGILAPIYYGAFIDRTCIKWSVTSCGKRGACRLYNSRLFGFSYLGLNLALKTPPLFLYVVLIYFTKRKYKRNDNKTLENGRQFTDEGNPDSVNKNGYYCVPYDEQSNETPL
The data set can be described thus: Drug uptake by rat hepatic OATP1B2 transporters expressed in CHO cells at 1 uM relative to wild type CHO cells. Format: ADME, cell-based. The conditions noted are these: CHO cells expressing rat OATP1B2, read-out: FC. The procedure, abridged:
as §2

A further data set has as its system Canis familiaris. In words: fCmax in dog at 5 mg/kg, po. Type of data set: ADME, organism-based, Canis lupus familiaris. The arrangement: dose 5 mg/kg, route oral. The note with it: in vivo. The procedure, abridged: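 Single po dose: rat 10 mg/kg (n = 2), dog 5 mg/kg (n = 1 or 3 animals). Values are geometric means. Cmax is given as free drug concentration using plasma protein binding values, which were determined at 0.5 μg/mL.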

A short description of data set [7]: Fraction unbound in dog plasma at 0.5 ug/ml. Format: ADME, cell-free, Canis lupus familiaris. The gist of the method:
as §1

Molecule `CC(C)c1nc(N(C)S(C)(=O)=O)nc(-c2ccc(F)cc2)c1/C=C/[C@@H](O)C[C@@H](O)CC(=O)O` [ROSUVASTATIN] yielded an unbound share (fraction unbound) at 0.5 ug/ml in data set [1] of 0.06. Further, the uptake ratio at 10 µM on OATP2B1 [2] is 6.6; at OATP1A1, 5.3. Further, the Drug uptake is 97% in the data set with Hepatocyte [3] and 24 pmol/min/mg in the data set on Hepatocyte [4]. The uptake ratio at 1 µM at OATP2B1 [5] stood at 5.5. Besides, the free fraction (fraction unbound) at 1 µM in [6] was 0.17.

Regarding `CC[C@H](C)C(=O)O[C@H]1C[C@H](O)C=C2C=C[C@H](C)[C@H](CC[C@@H](O)C[C@@H](O)CC(=O)O)[C@H]21` [PRAVASTATIN], the uptake ratio at 1 µM at OATP1B2 is 3.6. In addition, the uptake ratio at 10 µM on OATP1A1 turned out to be 3.9.

Regarding `Cc1ncc2n1-c1ccc(Cl)cc1C(c1ccccc1F)=NC2` [MIDAZOLAM], the uptake ratio at 10 µM on OATP2B1 [2] is 0.7; at OATP1A1, 1.7. In addition, the uptake ratio at 1 µM at OATP1B2 is 1.1; on OATP2B1 [5], 0.8.

`O=C([O-])C[C@H](O)C[C@H](O)CCn1c(-c2ccc(F)cc2)nc(C(=O)NCc2cccc(F)c2)c1C1CC1.[Na+]`: the fCmax in the data set on Canis familiaris came out at 5.4 ng/mL. In addition, the fraction unbound at 0.5 ug/ml in data set [7] came to 0.43; in [1], 0.15. The uptake ratio at 10 µM came out at 6.8 at OATP2B1 [2] and 4.4 on OATP1A1. Also, the Drug uptake with Hepatocyte [3] turned out to be 100%; in the data set on Hepatocyte [4], 17 pmol/min/mg. Besides, the uptake ratio at 1 µM on OATP1B2 worked out at 1.8; on OATP2B1 [5], 7.1. Also, in data set [6], the fraction unbound at 1 µM is 0.23.

`Cc1ccc(CNC(=O)c2nn(-c3ccc(F)cc3)c(CC[C@@H](O)C[C@@H](O)CC(=O)O)c2C(C)C)cc1` yielded a fCmax in the data set with Canis familiaris of 51.5 ng/mL. The values for the fraction unbound at 0.5 ug/ml in data set [7] and in data set [1] were 0.032 and 0.016, respectively. Also, the uptake ratio at 10 µM came out at 1.4 on OATP2B1 [2] and 4.2 at OATP1A1. Further, the figures for the Drug uptake in the data set with Hepatocyte [3] and in the data set with Hepatocyte [4] were 98% and 14 pmol/min/mg, respectively. The uptake ratio at 1 µM at OATP1B2 is 2.9; on OATP2B1 [5], 2.1. The molecule further yielded a free fraction (fraction unbound) at 1 µM in [6] of 0.052.
